Source: article PMC8245904 (Acta Pharmaceutica Sinica. B, 2021)
Where two headings read alike, the source gives them in different places.

How the values were obtained:
[1] = blood-to-lumen jejunal 51Cr-EDTA clearance; assay type: in vivo; details: hypotonic perfusate (100 mOsm) with lidocaine, rat SPIP, test vs control period
In short: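 Male Wistar Han rats (299–395 g) anaesthetised with inactin (180 mg/kg i.p., 5% w/v), body temperature held at 37.5 ± 0.5 °C, arterial pressure monitored. The proximal jejunal segment (about 10 cm) was single-pass perfused at 0.2 mL/min at 37 °C. A 30-min PBS stabilisation reached steady plasma 51Cr-EDTA. Then came 60 min of isotonic pH 7.4 control buffer holding both peptides, followed by 75 min of hypotonic (100 mOsm) perfusate with lidocaine 1 mg/mL. Clearance was computed as blood-to-lumen 51Cr-EDTA transport per 100 g wet jejunal tissue, expressed as the ratio of mean test-period (60 min) to mean control-period (45 min) values. n = 6 rats.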

[2] = compatibility/stability of study drugs in perfusion solution; assay type: physicochemical; details: solution pH 6.5, 37 °C; for concentration in perfusion solution, after: after 4 h; for concentration in perfusion solution, before: before 4 h
[3] = ref 22 (enalaprilat), ref 23 (hexarelin); cited from earlier work
[4] = cited from earlier work; for basal permeability: recent rat SPIP study with transcellular PEs; for effect of transcellular PEs on jejunal permeability: sodium dodecyl sulfate (SDS) and caprate, rat SPIP in vivo
[5] = dissociation constant; cited from earlier work
[6] = n-octanol-water coefficient; ref 22 (enalaprilat), ref 23 (hexarelin); cited from earlier work
[7] = Pefabloc SC at 0.3 mg/mL, in rat; cited from earlier work
[8] = rat single-pass intestinal perfusion; assay type: in vivo; details: with EDTA at 1 mg/mL or the two hypotonic (100 mOsm) perfusion solutions with or without lidocaine; rat SPIP, n = 6
[9] = cited from earlier work

Compound	concentration in perfusion solution, after [2] [µmol/L]	concentration in perfusion solution, before [2] [µmol/L]	HBA (hydrogen bond acceptor) [3]	HBD (hydrogen bond donor) [3]	basal permeability [4]	effect of transcellular PEs on jejunal permeability [4]	LogP [6]	other results
O=C([O-])CN(CCN(CC(=O)[O-])CC(=O)[O-])CC(=O)[O-].[51Cr+3] [51Cr-EDTA, ^51chromium-labeled EDTA]								increase in CLCr-EDTA (permeability) [1]: 15 fold
C[C@H](N[C@@H](CCc1ccccc1)C(=O)O)C(=O)N1CCC[C@H]1C(=O)O [Enalaprilat]	84.8	83.9	6	3	0.013 ± 0.009 × 10^−4 cm/s	substantially increased	−0.13	pKa (footnote a, Acid) [5]: 7.84; pKa (footnote b, Base) [5]: 3.17
Cl.NCCc1ccc(S(=O)(=O)F)cc1 [Pefabloc SC]								inhibition of the intestinal degradation of hexarelin [7]: completely inhibits
Hexarelin	33.9	29.9	9	11	0.0019 ± 0.0013 × 10^−4 cm/s	unaffected	0.73	PSA (polar surface area) [3]: 300; Peff ratio (baseline vs. test) [8]: no increase
desmopressin								bioavailability of the given oral dose [9]: 0.1%
semaglutide								terminal half-life in plasma [9]: ~1 week; bioavailability of the given oral dose ([9]; with SNAC): 0.4%–1.0
